From the RNAGym collection of RNA variant scans (doi:10.1126/science.aae0568)
Fewer inactive variants are shown than the library holds.

B1: tRNA (parent)
chain: GUUCCGUUGGCGUAAUGGUAACGCGUCUCCCUCCUAAGGAGAAGACUGCGGGUUCGAGUCCCGUACGGAACG

Variants of: B1
Assay: yeast fitness relative to wild type (ratio to wild type); higher = fitter; tRNA-Arg(CCU), competitive growth, 37 C, YPD
How it was run: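 Variants of the tRNA-Arg(CCU) gene were chemically synthesised with a 3% per-site mutation rate across 69 sites and placed at the native genomic locus in Saccharomyces cerevisiae. Six parallel replicates of the pooled strains were competed in YPD at 37°C for 24 hours, and gene amplicons from the start and end populations were read by 100-nucleotide paired-end sequencing. Darwinian fitness relative to wild type was derived from changes in genotype frequencies. Genotypes required ≥ 100 starting reads, and estimates < 0.5 were set to 0.5.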

Row | Variant | yeast fitness
1 | A21U C33A | 0.578
2 | C4A C27U C61U | 0.62
3 | C4A C5G U8A C30A G67C | ≤ 0.5
4 | A15U U32A G50A G51A G56C C61G C62U | ≤ 0.5
5 | C46G A57C G58A G67A | ≤ 0.5
6 | G18A A43U | 0.637
7 | A37G A65U | 0.598
8 | U3G C4A | 0.949
9 | U3A C24A C30U C62U | ≤ 0.5
10 | C4G A45G | 0.826
11 | U19A G67U | 0.974
12 | U2C G17A A43C C49U U54A G56C A65U A70C | ≤ 0.5
13 | U54A A57C | 0.555
14 | G6A G25C C34U C46A | ≤ 0.5
15 | A36C A37U G50C C66U | 0.56
16 | C34G C49G C61U U64A | ≤ 0.5
17 | U3C A40U G44C | 0.625
18 | G12A C31U | 0.919
19 | U7A A36U C60A U64C | ≤ 0.5
20 | C34U A40C A42C G48A | ≤ 0.5
21 | A15C C33U U47G C49U G52C G68A | ≤ 0.5

Row | Variant | yeast fitness
22 | C11U | 1.01
23 | U16A C49U G52A C60A | ≤ 0.5
24 | A15G U54A G63C | 0.631
25 | U16G G23C U35C | 0.655
26 | A36C A69U | 0.63
27 | U3C G9A A57C | 0.584
28 | C5A G38U C55A | ≤ 0.5
29 | C22U C29A A36G A45U | ≤ 0.5
30 | U26A C31G | 0.942
31 | G12C C22G A40C | 1.03
32 | C29G U32C A42C | 0.54
33 | G17A G68A | 0.81
34 | U2C C4U C62U | 0.698
35 | U53G A57G | 0.584
36 | G9U G23C A45U G51C | ≤ 0.5
37 | C31A U32C C46U | ≤ 0.5
38 | C11U C22G U28A C31G C55A G68C | ≤ 0.5
39 | C31G A45C C49A | 0.807
40 | G6A C30U U54A | ≤ 0.5
41 | G23A C33G A69C | ≤ 0.5
42 | U8C C61G | 0.678

Row | Variant | yeast fitness
43 | G17A C24A C49U | ≤ 0.5
44 | U2G C27G G63A A65C G68C | 0.632
45 | C5U A20C G23C C24U C31U U64C | ≤ 0.5
46 | U28A C55G A70G | ≤ 0.5
47 | C24G C33G A36C A37C A42C | 0.505
48 | U2A A21G G44C U59G | ≤ 0.5
49 | G44A A65U | 0.816
50 | U7G G12A U13A | 0.565
51 | C33U C34A | 0.574
52 | G6C A20C A40G A42U C60G | ≤ 0.5
53 | C33U G39A | 0.626
54 | U13A A57U U64G A65G | ≤ 0.5
55 | G25A G68A | 1.02
56 | U13C G38C | 0.644
57 | G25C C34U A37U A40U | ≤ 0.5
58 | G6A U16A C33G A36U | ≤ 0.5
59 | C22U C27U U32A C66U G67C | ≤ 0.5
60 | U16C G63A | 0.884
61 | A14C C34G A43U G48A | ≤ 0.5
62 | U16A C33U A45G C49A U53A | ≤ 0.5
63 | U26C C30A C49U | 0.533

Row | Variant | yeast fitness
64 | C4G A14C G51C | ≤ 0.5
65 | G50C U54C | 0.635
66 | A21U A65C | 0.793
67 | A14G A15C A69C A70G | 0.618
68 | C5G C46G C49G C62A | ≤ 0.5
69 | C4G C5U A37U C61A | ≤ 0.5
70 | U3A G18A C22U | ≤ 0.5
71 | A15C C30A A42C G56A A57U | 0.578
72 | G9A C22U C30U | 0.519
73 | U13A G48C C55G | 0.554
74 | G25A C55A | 0.725
75 | C11U A40U C46U | 0.637
76 | U7A C31A | 0.634
77 | G23A C61A A70U | ≤ 0.5
78 | C31U A37U A69U | 0.677
79 | G18A A20G A69U | 0.542
80 | C5U A37U A42U A69U | ≤ 0.5
81 | A15C G17A C22U G23C G51A A70U | 0.596
82 | G25A C29G | 0.721
83 | U7G G44C | 0.666
84 | U8C U13C A36U G38A A65C | ≤ 0.5
